Laboratory results: ChEMBL document CHEMBL3124867, “Hepatitis C replication inhibitors that target the viral NS4B protein” (J Med Chem, 2014)
pEC50, pIC50: −log10 of the molar value.

Experiments:
Rattus norvegicus = assay: Prodrug conversion in CD rat assessed as 4-(3-chloro-6-cyclopropyl-8-(trifluoromethyl)imidazo[1,2-a]pyridine-2-carbonyl)-1-((trans)-4-hydroxycyclohexyl)piperazin-2-one level at 300 mg/kg, po; assay type: ADME, organism-based; design: dose 300 mg/kg, route oral; conditions: in vivo
Method in brief: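 CD rats were given a single oral dose of 300 mg/kg of parent suspension or of prodrug. Plasma was assayed for the parent drug and for uncleaved prodrug.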

Hepatitis C virus [1] = assay: Antiviral activity against Hepatitis C virus genotype 1a infected in human HuH7 cells after 48 hrs by luciferase reporter gene assay; assay type: functional, organism-based, Hepacivirus hominis; conditions: subtype 1a, Huh-7, 48 h
Hepatitis C virus [2] = assay: Antiviral activity against Hepatitis C virus genotype 1b expressing NS4B V105M mutant infected in human HuH7 cells after 48 hrs by luciferase reporter gene assay; assay type: functional, organism-based, Hepacivirus hominis; conditions: Huh-7, 48 h
Hepatitis C virus [3] = assay: Antiviral activity against Hepatitis C virus genotype 1b expressing NS4B H94N mutant infected in human HuH7 cells after 48 hrs by luciferase reporter gene assay; assay type: functional, organism-based, Hepacivirus hominis; conditions: Huh-7, 48 h
Huh-7 = assay: Cytotoxicity against human HuH7 cells at 50 uM after 2 days by Cell Titer Glo assay; assay type: cell-based; conditions: huh-7, 48 h
Method in brief: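 Huh7 cells were exposed to compound at 50 μM for 2 days and scored for cellular toxicity.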

[4] = Lipophilicity, log D of the compound by chromatographic analysis; assay type: physicochemical
Method in brief: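 Lipophilicity was measured chromatographically and reported as ChromLogD; ≥6 replicates.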

[5] = Displacement of [3H]-3-(1-(3-chloro-6-isopropyl-8-(trifluoromethyl)imidazo[1,2-a]pyridine-2-carbonyl)piperidin-4-yl)oxazolidin-2-one from HCV genotype 1b C-terminal His-tagged NS4B (1 to 261 aa) expressed in baculovirus infected SF9 cells after overnight incubation; design: species or system Hepatitis C virus subtype 1b
Hepatitis C virus [6] = assay: Antiviral activity against Hepatitis C virus genotype 1b infected in human HuH7 cells after 48 hrs by luciferase reporter gene assay; assay type: functional, organism-based, Hepacivirus hominis; conditions: Huh-7, 48 h

Structure (SMILES)	Stability (Rattus norvegicus)	pEC50 (Hepatitis C virus [1])	pEC50 (Hepatitis C virus [2])	pEC50 (Hepatitis C virus [3])	Activity (Huh-7)	chromatographic logD [4]	pIC50 [5]	pEC50 (Hepatitis C virus [6])
CN(C)CC(=O)O[C@H]1CC[C@H](N2CCN(C(=O)c3nc4c(C(F)(F)F)cc(C5CC5)cn4c3Cl)CC2=O)CC1	Stable							
Cn1c(C(=O)N2CCN([C@H]3CC[C@H](O)CC3)C(=O)C2)nc2c(C(F)(F)F)cc(C3CC3)cc21		9.30	6.64	6.82	Non-toxic	4.3	7.62	8.52
CCC(=O)O[C@H]1CC[C@H](N2CCN(C(=O)c3nc4c(C(F)(F)F)cc(C5CC5)cn4c3Cl)CC2=O)CC1	Stable							
O=C(c1nc2c(C(F)(F)F)cc(C3CC3)cn2c1Cl)N1CCN(C(=O)[C@H]2C[C@H](O)C2)CC1		8.20	< 6.00	6.14			7.00	7.72
O=C(c1oc2c(C(F)(F)F)cc(C3CC3)cc2c1Cl)N1CCN([C@H]2CC[C@H](O)CC2)C(=O)C1		10.05	6.96	7.66	Non-toxic	5.1	8.40	9.10
O=C(O)COCC(=O)O[C@H]1CC[C@H](N2CCN(C(=O)c3nc4c(C(F)(F)F)cc(C5CC5)cn4c3Cl)CC2=O)CC1	Stable							
O=C(c1nc2c(C(F)(F)F)cc(C3CC3)cn2c1Cl)N1CCC(N2CCOC2=O)CC1		8.08	< 6.00	6.43			7.12	7.92
O=C(CO)O[C@H]1CC[C@H](N2CCN(C(=O)c3nc4c(C(F)(F)F)cc(C5CC5)cn4c3Cl)CC2=O)CC1	Stable							
O=C(c1nc2c(C(F)(F)F)cc(C3CC3)cn2c1Cl)N1CCC2(OCC3(CC3)CO2)C(O)C1 (racemic)		7.85	6.11	6.64			7.55	8.37
O=C(c1nn2c(C(F)(F)F)cc(C3CC3)cc2c1Cl)N1CCC(N2CCOC2=O)CC1		8.70	6.43	7.03			7.43	8.30
O=C(c1nc2c(C(F)(F)F)cc(C3CC3)cn2c1Cl)N1CCN([C@@H]2C[C@H]3C[C@H]3C2)C(=O)C1		8.85	7.23	7.70			7.24	9.00
O=C(c1nn2c(C(F)(F)F)cc(C3CC3)cc2c1Cl)N1CCN([C@H]2C[C@@H]3C[C@@H]3[C@H]2O)C(=O)C1		7.39	< 6.00	< 6.00			7.74	7.85
O=C(c1nn2c(C(F)(F)F)cc(C3CC3)cc2c1Cl)N1CCN([C@H]2C[C@H]3C[C@H]3[C@H]2O)C(=O)C1		6.92	< 6.00	< 6.00			7.80	7.52
O=C(c1nn2c(C(F)(F)F)cc(C3CC3)cc2c1Cl)N1CCN([C@@H]2C[C@H]3C[C@H]3[C@@H]2O)C(=O)C1		8.10	6.40	7.19			7.74	8.31
O=C(c1nn2c(C(F)(F)F)cc(C3CC3)cc2c1Cl)N1CCC2(OCC3(CC3)CO2)C(O)C1 (racemic)		8.40	6.60	7.41			8.00	8.72
O=C(c1nn2c(C(F)(F)F)cc(C3CC3)cc2c1Cl)N1CCN([C@@H]2C[C@H]3C[C@H]3[C@H]2O)C(=O)C1		8.40	7.19	7.42			7.64	8.64
O=C(c1nn2c(C(F)(F)F)cc(C3CC3)cc2c1Cl)N1CCN(C(=O)[C@H]2C[C@H](O)C2)CC1		8.70	< 6.00	6.48			> 7.40	8.08
O=C(c1nn2c(C(F)(F)F)cc(C3CC3)cc2c1Cl)N1CCN([C@@H]2C[C@@H]3C[C@@H]3[C@@H]2O)C(=O)C1		7.02	< 6.00	< 6.00			7.64	7.72
